Residue numbers refer to the chain shown, from its start. Each block holds one compound with its values, some of them ahead of it. Numbered stars: 1 amine (or outer) side, 2 acyl side, 3 side chain; on linkers, the order of the positions; unused ones are H or OH. Bridge positions count the residues as written; N and C are the ends. Square brackets hold non-standard residues; d marks the D form. Peptide text beside a SMILES is read from it. X1 = CC(=O)NC(C(=O)OC(C(C)C)C(N[*:1])C(=O)[*:2])C(O)C(C)C; PhLac = O=C(O)[CH](O)Cc1ccccc1; NMeT = CN[CH](C(=O)O)[CH](C)O; NMeA = CN[CH](C)C(=O)O; NMeDha = C=C(NC)C(=O)O
Assays:
[1] = molecular target: T1, mouse GPR39 (Mus musculus, UniProt Q5U431); assay: FLIPR Ca2+ assay in HEK293T cells stably expressing mouse GPR39; format: cell-based; settings: for GPR39 activation, presence or absence of 4 μM Zn2+: with or without 4 μM Zn2+
T1 sequence (Q5U431 1-456): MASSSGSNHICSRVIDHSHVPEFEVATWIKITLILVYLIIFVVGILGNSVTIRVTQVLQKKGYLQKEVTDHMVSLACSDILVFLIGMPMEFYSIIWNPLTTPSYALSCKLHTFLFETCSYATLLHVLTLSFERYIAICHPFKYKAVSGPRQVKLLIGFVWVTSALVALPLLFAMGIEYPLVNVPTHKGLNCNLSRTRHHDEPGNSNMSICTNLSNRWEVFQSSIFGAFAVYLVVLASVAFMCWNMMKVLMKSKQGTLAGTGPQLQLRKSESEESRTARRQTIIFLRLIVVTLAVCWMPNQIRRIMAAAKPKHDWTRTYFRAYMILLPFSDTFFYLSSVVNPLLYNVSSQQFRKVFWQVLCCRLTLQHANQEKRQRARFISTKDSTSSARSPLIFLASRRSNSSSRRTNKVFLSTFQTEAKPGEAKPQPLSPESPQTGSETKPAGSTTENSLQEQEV

[2] = test system: zebrafish (Danio rerio) GPR39 (zfGPR39); assay: FLIPR Ca2+ assay, HEK293T cells expressing zebrafish GPR39; format: cell-based
Outline: (§1)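 HEK293T cells expressing mouse GPR39 H17A/H19A mutant or zebrafish GPR39, Fluo-8-loaded, read by FLIPR at room temperature (addition at 30 s, 150 s recording). Where Zn2+ used, cells preincubated with 4 μM Zn2+ in recording buffer for 5 min and it was kept with all compound concentrations. Responses normalized to 200 μM LCAS; n = 3 or 4.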

[3] = test system: GPR39; settings: cited from earlier work
[4] = test system: mock-transfected HEK293T cells; assay: Ca2+ response of mock-transfected HEK293T cells; format: cell-based, human; settings: 200 μM
Outline: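 Sham-transfected HEK293T cells loaded with Fluo-8 AM (2 μg/ml) in recording buffer for 25 min at room temperature, then 5 min in recording buffer. FLIPR read at room temperature every 1 s; 200 μM test compound or Zn2+ dispensed at 30 s, followed by 150 s recording.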

[5] = molecular target: GHSR (Homo sapiens, UniProt Q92847); assay: FLIPR Ca2+ assay, GHSR expressed in HEK293T-Gα15-GCaMP6s cells; format: cell-based; settings: for GHSR activation: 200 μM BAs; for Maximal efficacy at GHSR: normalized to 1 μM ghrelin
[6] = molecular target: T2, GPBAR1 (Homo sapiens, UniProt Q8TDU6); assay: CRE luciferase reporter assay; format: cell-based
T2 sequence (Q8TDU6 1-330): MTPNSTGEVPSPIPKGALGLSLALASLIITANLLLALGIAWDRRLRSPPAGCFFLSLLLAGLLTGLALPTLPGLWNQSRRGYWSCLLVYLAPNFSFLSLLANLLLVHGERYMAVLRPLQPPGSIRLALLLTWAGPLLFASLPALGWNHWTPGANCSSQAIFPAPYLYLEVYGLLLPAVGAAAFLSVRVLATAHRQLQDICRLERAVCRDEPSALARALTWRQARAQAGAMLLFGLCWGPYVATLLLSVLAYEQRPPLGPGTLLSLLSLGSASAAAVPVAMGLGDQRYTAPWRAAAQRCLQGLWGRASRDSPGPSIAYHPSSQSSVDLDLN

[7] = test system: pancreatic acinar cells; assay: Ca2+ imaging in freshly isolated pancreatic acinar cells; format: cell-based, mouse
[8] = molecular target: T3, GPR39 (Homo sapiens, UniProt O43194); format: cell-based; settings: 200 μM
T3 sequence (O43194 1-453): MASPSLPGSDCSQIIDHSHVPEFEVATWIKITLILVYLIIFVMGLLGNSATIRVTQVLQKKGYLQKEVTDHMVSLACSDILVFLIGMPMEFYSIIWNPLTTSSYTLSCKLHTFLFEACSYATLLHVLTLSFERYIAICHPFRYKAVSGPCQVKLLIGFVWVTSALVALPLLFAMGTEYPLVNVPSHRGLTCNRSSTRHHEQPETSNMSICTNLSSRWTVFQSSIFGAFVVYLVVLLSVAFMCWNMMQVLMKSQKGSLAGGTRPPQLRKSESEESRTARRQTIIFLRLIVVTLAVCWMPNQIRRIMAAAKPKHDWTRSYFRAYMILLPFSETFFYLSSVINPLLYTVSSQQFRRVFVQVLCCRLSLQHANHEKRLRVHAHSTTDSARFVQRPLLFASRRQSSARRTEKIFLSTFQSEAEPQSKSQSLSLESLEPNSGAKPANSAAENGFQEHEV
Outline: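 HEK293T cells stably expressing Gα15 and GCaMP6s, on poly-D-lysine-coated plates, transiently transfected with human GPCR cDNAs. Test compound added by pipette at 200 μM; intracellular Ca2+ imaged by confocal microscopy.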

[9] = molecular target: T4, H17A/H19A mutant GPR39 (Mus musculus, UniProt Q5U431, H17A/H19A); assay: FLIPR Ca2+ assay, HEK293T cells expressing GPR39 H17A/H19A mutant; format: cell-based
T4 sequence (Q5U431 1-456 H17A/H19A): T1 sequence (Q5U431 1-456) with H17A, H19A
Outline: as §1

[10] = test system: G. Gallus GPR39; assay: FLIPR Ca2+ assay, HEK293T cells expressing chicken GPR39; format: cell-based, chicken (Gallus Gallus)
[11] = test system: G. japonicus GPR39; assay: FLIPR Ca2+ assay, HEK293T cells expressing gecko GPR39; format: cell-based, gecko (Gekko japonicus)
[12] = test system: X. laevis GPR39; assay: FLIPR Ca2+ assay, HEK293T cells expressing frog GPR39; format: cell-based, frog (Xenopus laevis)
[13] = test system: pancreatic acinar cells; assay: Amylase release from isolated pancreatic acini; format: cell-based, mouse; settings: 500 μM LCAS, 500 μM TLCAS, 1 nM caerulein
Outline: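 Mouse acini (WT, Gpr39−/−, Gpbar1−/−) isolated and held as for the LDH assay, then exposed to test compound at 37°C for 30 min. Amylase activity measured in supernatant. Vehicle leakage subtracted as basal; net release expressed as % of total activity (0.5% Triton X-100 lysate). One-way ANOVA with Tukey posttest versus WT.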

[14] = test system: pancreatic acinar cells; assay: Acinar cell injury: PI uptake, LDH leakage, blebbing; format: cell-based, mouse; settings: 4 hours
Outline: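 Mouse acini (WT, Gpr39−/−, Gpbar1−/−) digested with 1 mg/ml collagenase IV, collected on 150-μm nylon cloth, and suspended in Hepes-buffered DMEM/F12 with 1 mg/ml BSA. Exposed to test compound at 37°C for 4 h. LDH in supernatant measured by kit, expressed as % of total LDH (0.5% Triton X-100 lysate). PI uptake: acini resuspended in 2 μg/ml PI, fluorescence ex 536/em 617 nm, normalized to vehicle.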

[15] = WT mice, LCAS 500 μM, TLCAS 500 μM, caerulein 100 nM

GHSR, sequence (Q92847 whole entry): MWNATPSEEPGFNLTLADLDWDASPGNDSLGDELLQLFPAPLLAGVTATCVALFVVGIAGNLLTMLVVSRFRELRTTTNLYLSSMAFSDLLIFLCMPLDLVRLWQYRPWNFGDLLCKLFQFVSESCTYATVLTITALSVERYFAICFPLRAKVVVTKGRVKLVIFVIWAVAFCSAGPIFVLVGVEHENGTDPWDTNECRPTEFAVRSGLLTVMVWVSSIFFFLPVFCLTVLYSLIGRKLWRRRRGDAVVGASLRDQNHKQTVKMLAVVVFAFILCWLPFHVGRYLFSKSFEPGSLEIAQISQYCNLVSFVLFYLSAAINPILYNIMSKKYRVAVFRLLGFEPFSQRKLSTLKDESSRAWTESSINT

GPR39 activation, presence or absence of 4 μM Zn2+ [1]: robustly activated
Compound: 5b-cholestanpentol
zfGPR39 activation [2]: minimal effects

Compound: CCCCCC1OC1C/C=C\C/C=C\C/C=C\CCCC(=O)O (racemic) [14(15)-EET, (±)14(15)-epoxy-5Z,8Z,11Z-eicosatrienoic acid]
GPR39 blockade (report) [3]: blocked

Compound: CCCCC[C@H](O)/C=C/C=C\C/C=C\C/C=C\CCCC(=O)O [15(S)-HETE, 15S-hydroxy-5Z,8Z,11Z,13E-eicosatetraenoic acid]
GPR39 activation (report) [3]: GPR39 activation

GHSR activation [5]: activated
Maximal efficacy at GHSR [5]: comparable to ghrelin
Compound: C[C@H](CCC(=O)O)[C@H]1CC[C@H]2[C@@H]3[C@H](O)C[C@@H]4C[C@H](O)CC[C@]4(C)[C@H]3CC[C@]12C [CDCA, chenodeoxycholic acid]
Ca2+ elevation in mock-transfected cells [4]: nonspecific Ca^2+ elevations

GPBAR1 activation [6]: potent agonists
Effect on GHSR activation by ghrelin ([5]; 10 μM BA): did not potentiate or attenuate
GHSR activation [5]: activated
Maximal efficacy at GHSR [5]: comparable to ghrelin
Compound: C[C@H](CCC(=O)O)[C@H]1CC[C@H]2[C@@H]3CC[C@@H]4C[C@H](O)CC[C@]4(C)[C@H]3C[C@H](O)[C@]12C [DCA, deoxycholic acid]
Ca2+ elevation in mock-transfected cells [4]: nonspecific Ca^2+ elevations

Compound: CC[C@H]1[C@@H](O)[C@@H]2[C@H](C[C@H](O)[C@]3(C)[C@@H]([C@H](C)C[C@H](C)C(=O)O)CC[C@@H]23)[C@@]2(C)CC[C@@H](O)C[C@@H]12 [INT-777]
Ca2+ elevation in acinar cells by GPBAR1 ligands and agonist [7]: not observed

Effect on Ca2+ mobilization induced by LCA in GHSR-expressing cells ([5]; 10 μM JMV2959, LCA 200 μM): moderately but not fully inhibited
Compound: COc1ccc(Cn2c(CCc3ccccc3)nnc2[C@@H](Cc2c[nH]c3ccccc23)NC(=O)CN)cc1 [JMV-2959, JMV2959]

Enhancement of GPR39 activation by Zn2+ ([1]; 4 μM BA): enhanced
Effect on GHSR activation by ghrelin ([5]; 1 μM LCA): no effect
Effect on GHSR activation by ghrelin ([5]; 10 μM BA): attenuated the effect of ghrelin
GHSR activation [5]: activated
Sensitivity at GHSR ([5]; compared with UDCA, DCA, and CDCA): relatively higher sensitivity
Maximal efficacy at GHSR [5]: lower efficacy
Compound: C[C@H](CCC(=O)O)[C@H]1CC[C@H]2[C@@H]3CC[C@@H]4C[C@H](O)CC[C@]4(C)[C@H]3CC[C@]12C [LCA, lithocholic acid]

Effect on GHSR activation by ghrelin ([5]; 10 μM BA): did not potentiate or attenuate
GHSR activation [5]: activated
Maximal efficacy at GHSR [5]: comparable to ghrelin
Compound: C[C@H](CCC(=O)O)[C@H]1CC[C@H]2[C@@H]3[C@@H](O)C[C@@H]4C[C@H](O)CC[C@]4(C)[C@H]3CC[C@]12C [UDCA, ursodeoxycholic acid]

Compound: C=C1C(=O)NC(C)C(=O)N(C)C(C)C(=O)NC(C(OC(=O)C(NC(C)=O)C(O)C(C)C)C(C)C)C(=O)N(C)C(C(C)OC)C(=O)OC(C)C(NC(C)=O)C(=O)OC(Cc2ccccc2)C(=O)N1C (stereo not drawn) [YM254890] (Ac-T[PhLac][NMeDha]A[NMeA][X1][NMeT](Me); ester 1-C; configuration not given here)
Effect on Ca2+ elevation induced by TLCAS in acinar cells ([7]; 10 μM YM254890 for 10 min, 500 μM TLCAS): eliminated

Zn2+ concentration that notably shifts GPR39 activation by LCAS [1]: above 1 μM
Effect of Zn2+ on GPR39-mediated calcium response to TLCAS ([1]; 4 μM Zn2+, leftward shift of the dose-response curve): potentiated
Ca2+ response of GPR39-transfected HEK293T cells [8]: exhibited Ca^2+ responses
Effect of H17A/H19A mutations on Zn2+-induced Ca2+ elevation [9]: abolished
Compound: [Zn+2] [Zn^2+]
Ca2+ response of mock-transfected HEK293T cells [4]: responded to neither
zfGPR39 activation [2]: little response
Response of chicken GPR39 [10]: strong dose-dependent responses
Response of gecko GPR39 [11]: strong dose-dependent responses
Response of frog GPR39 [12]: strong dose-dependent responses

GPR39 activation, presence or absence of 4 μM Zn2+ [1]: could not activate GPR39
Compound: CC(C)CCC[C@@H](C)[C@H]1CC[C@H]2[C@@H]3CC=C4C[C@@H](OS(=O)(=O)O)CC[C@]4(C)[C@H]3CC[C@]12C [cholesterol-S, cholesterol 3-sulfate]

GPR39 activation, presence or absence of 4 μM Zn2+ [1]: could not activate GPR39
Compound: CC(C)CCC[C@@H](C)[C@H]1CC[C@H]2[C@@H]3CC=C4C[C@@H](O)CC[C@]4(C)[C@H]3CC[C@]12C [cholesterol]

Compound: Caerulein
Effect of deleting Gpbar1 on induced amylase discharge [13]: did not alter
Effect of Gpr39 knockout on induced PI uptake and LDH leakage ([14]; Gpr39 knockout): did not affect
LDH release from isolated acinar cells [14, 15]: increased LDH release
PI uptake into isolated acinar cells [14, 15]: increased PI uptake

Source: publication PMC10836733 (Science Advances, 2024)
